In ChEMBL document CHEMBL4414632, “Design, Synthesis, and Biological Evaluation of Novel Indoles Targeting the Influenza PB2 Cap Binding Region” (J Med Chem, 2019):
Active and inactive are the calls of the source. The calls are words filed in the database; no cut-off is given here.

Legend:
[1] = test system: Influenza A virus; experiment: Antiviral activity against Influenza A virus (A/Taiwan/1/1986(H1N1)) infected in MDCK cells assessed as reduction in virus-induced cytopathic effect by measuring ATP level incubated for 24 hrs by ATPlite luminescence assay; format: functional, organism-based
[2] = Therapeutic index, ratio of CC50 for dog MDCK cells to IC50 for Influenza A virus A/[…]/3/1975 (H3N2); format: toxicity; conditions: read-out: Ratio CC50/IC50
[3] = test system: Influenza A virus; experiment: Antiviral activity against Influenza A virus A/[…]/3/1975 (H3N2) infected in MDCK cells assessed as reduction in virus-induced cytopathic effect by measuring ATP level incubated for 24 hrs by ATPlite luminescence assay; format: functional, organism-based
[4] = Therapeutic index, ratio of CC50 for dog MDCK cells to IC50 for Influenza A virus (A/Taiwan/1/1986(H1N1)); format: toxicity; conditions: read-out: Ratio CC50/IC50
[5] = test system: Influenza A virus; experiment: In vivo antiviral activity against Influenza A virus (A/Puerto Rico/8/34(H1N1)) infected in BALB/c mouse assessed as survival rate at 10 mg/kg, po administered bid for 10 days after 48 hrs post infection and observed for 21 days relative to control; format: functional, A/Puerto Rico/8/1934(H1N1)
[6] = test system: Influenza A virus; experiment: Antiviral activity against Influenza A virus (A/Puerto Rico/8/34(H1N1)) infected in human A549 cells assessed as reduction in virus neuraminidase level incubated for 24 hrs by fluorescence based assay; format: functional, organism-based; conditions: A/Puerto Rico/8/1934(H1N1), A549, 24 h
Procedure, shortened: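 A549 cells, 6,000/well, seeded onto compound (nine four-fold dilutions) in Ham's F12 with 2% FBS, 1% Hepes, gentamycin, 24 h at 37°C, 5% CO2; then infected with A/Puerto Rico/8/34 at MOI 1 for further 24 h.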

[7] = Therapeutic index, ratio of CC50 for human A549 cells to IC50 for Influenza A virus (A/Puerto Rico/8/34(H1N1)); format: toxicity; conditions: read-out: Ratio CC50/IC50
[8] = Displacement of gamma-[6-aminohexyl]-GTP-biotin from Influenza A virus A/Victoria/3/1975 (H3N2) N-terminal 6His-tagged PB2 (320 to 484 residues) expressed in Escherichia coli incubated for 1 hr by TR-FRET assay
[9] = Displacement of gamma-[6-aminohexyl]-GTP-biotin from Influenza B virus B/Brisbane/60/2008 C-terminal 6His-tagged PB2 (320 to 484 residues) expressed in Escherichia coli incubated for 1 hr by TR-FRET assay
[10] = test system: Influenza A virus; experiment: In vivo antiviral activity against Influenza A virus (A/Puerto Rico/8/34(H1N1)) infected in BALB/c mouse assessed as survival rate at 30 mg/kg, po administered bid for 10 days after 48 hrs post infection and observed for 21 days relative to control; format: functional, A/Puerto Rico/8/1934(H1N1)
[11] = target: Glycogen synthase kinase-3 beta (Homo sapiens) (UniProt P49841); experiment: Inhibition of GSK3beta (unknown origin) at 1 uM
Glycogen synthase kinase-3 beta (Homo sapiens), sequence (P49841 whole entry, looked up): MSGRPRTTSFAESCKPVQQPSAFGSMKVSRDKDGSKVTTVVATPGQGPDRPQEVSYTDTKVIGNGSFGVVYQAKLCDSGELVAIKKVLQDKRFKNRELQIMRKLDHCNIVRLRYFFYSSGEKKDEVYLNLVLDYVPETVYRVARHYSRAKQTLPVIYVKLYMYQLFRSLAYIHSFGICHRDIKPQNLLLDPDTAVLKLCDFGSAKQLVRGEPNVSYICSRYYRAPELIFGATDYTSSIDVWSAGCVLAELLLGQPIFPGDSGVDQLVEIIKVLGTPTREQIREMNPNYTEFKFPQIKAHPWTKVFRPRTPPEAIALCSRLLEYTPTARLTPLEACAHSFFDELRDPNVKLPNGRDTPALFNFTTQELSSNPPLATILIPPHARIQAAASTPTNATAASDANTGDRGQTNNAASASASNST

NC(=O)c1nc(F)cnc1O
IC50 [1]: 16800 nM
selectivity ratio [2]: > 3
IC50 [3]: 35700 nM
selectivity ratio [4]: > 6

CCOC(=O)C1=C[C@@H](OC(CC)CC)[C@H](NC(C)=O)[C@@H](N)C1 [OSELTAMIVIR]
Activity [5]: 38%
IC50 [6]: 31 nM
selectivity ratio [7]: > 4130

O=C(O)[C@H]1C2CCC(CC2)[C@@H]1Nc1nc(-c2c[nH]c3c(F)cc(F)cc23)ncc1F
IC50 [6]: 22 nM
IC50 [8]: 120 nM
IC50 [9]: > 50000 nM
Activity [10]: 75%
inhibition [11]: inactive

N#Cc1cc(F)c2[nH]cc(-c3ncc(F)c(N[C@H]4C5CCC(CC5)[C@@H]4C(=O)O)n3)c2c1
IC50 [1]: 11 nM
IC50 [6]: 43 nM
IC50 [8]: 80 nM
IC50 [9]: 13000 nM
selectivity ratio [2]: 59
IC50 [3]: 19 nM
selectivity ratio [7]: > 612
selectivity ratio [4]: 97

Cc1cc(F)c2[nH]cc(-c3ncc(F)c(N[C@H]4C5CCC(CC5)[C@@H]4C(=O)O)n3)c2c1
IC50 [1]: 4 nM
IC50 [6]: 22 nM
IC50 [8]: 120 nM
IC50 [9]: 26000 nM
selectivity ratio [2]: 25
IC50 [3]: 11 nM
selectivity ratio [7]: 1490
selectivity ratio [4]: 75

O=C(O)[C@H]1C2CCC(CC2)[C@@H]1Nc1nc(-c2c[nH]c3c(F)cc(Cl)cc23)ncc1F
IC50 [1]: 21 nM
IC50 [6]: 53 nM
IC50 [8]: 170 nM
IC50 [9]: > 50000 nM
selectivity ratio [2]: 28
IC50 [3]: 47 nM
selectivity ratio [7]: > 485
selectivity ratio [4]: 83
